The values that follow come from ChEMBL document CHEMBL4028848, “Discovery of N-{4-[5-(4-Fluorophenyl)-3-methyl-2-methylsulfanyl-3H-imidazol-4-yl]-pyridin-2-yl}-acetamide (CBS-3595), a Dual p38α MAPK/PDE-4 Inhibitor with Activity against TNFα-Related Diseases” (J Med Chem, 2017).

Series [1] deals with Rattus norvegicus. As to the kind of experiment: Toxicity in Sprague-Dawley rat assessed as increase in ptyalism at 150 mg/kg, po administered via gavage for daily 28 days followed by 2 weeks off without dosing. It is filed as organism-based. Particulars: in vivo.
A further series deals with Serum. As to the kind of experiment: Drug uptake in male Lewis rat serum at 10 mg/kg, po by LC-MS/MS analysis. Particulars: in vivo. It is filed as ADME, organism-based. In a few lines: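 Male Lewis rats were dosed orally at 10 mg/kg 1 h before an i.v. LPS challenge of 0.1 mg/kg. Serum drug concentration was measured 1.5 h after LPS.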
A short description of series [2]: Half life in Beagle dog at 40 mg/kg, po by LC-MS/MS analysis. The class given is ADME, organism-based, Canis lupus familiaris. Particulars: in vivo. In a few lines: (§1)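 Oral single-dose PK; plasma concentrations of parent and metabolite measured. Dogs: blood sampled 0.25 to 24 h after dosing. Humans: healthy subjects, placebo-controlled single-blind randomized consecutive dosing, plasma sampled predose and 0.25–36 h post dose. 10 mg also given fasting and fed in crossover. Parameters derived from individual concentration–time profiles.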

A short description of series [3]: Cmax in mongrel dog at 30 mg/kg, po by LC-MS/MS analysis. Particulars: in vivo. It is filed as ADME, organism-based, Canis lupus familiaris. Also noted: dose 30 mg/kg, route oral. In a few lines:
as §1

The test system of series [4] is Rattus norvegicus. Nature of the series: In vivo inhibition of P38 MAPKalpha in Sprague-Dawley rat assessed as decrease in LPS-stimulated TNFalpha level in serum at 10 mg/kg, po pretreated for 1 hr followed by LPS addition measured after 2 hrs relative to control. It is filed as functional. In a few lines:
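Sprague–Dawley rats (8/group) were dosed orally with vehicle or 1, 3 or 10 mg/kg. LPS 0.1 mg/kg i.v. was given 1 h after dosing. Blood was collected 2 h later and serum TNFα measured. Inhibition was calculated relative to the mean of vehicle-treated animals.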

Series [5] is described as follows: AUC (0 to t) in Beagle dog at 40 mg/kg, po by LC-MS/MS analysis. The class given is ADME, organism-based, Canis lupus familiaris. Particulars: in vivo. An outline of the steps: (§2)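 Toxicokinetics from a maximum-tolerated-dose study in four Beagle dogs given 40 mg/kg orally. Plasma levels of both parent and its predominant metabolite were monitored.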
The subject of series [6] is Mus musculus. As to the kind of experiment: In vivo inhibition of P38 MAPKalpha in BALB/c mouse assessed as decrease in LPS/GalN-stimulated TNFalpha level in plasma at 3 mg/kg, po administered via gavage pretreated for 1 hr followed by LPS/GalN addition measured after 1.5 hrs relative to control. It is filed as functional. In a few lines:
(§3)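 Male BALB/c mice, n = 6/group, given 3, 10 or 30 mg/kg orally by gavage 1 h before i.p. D-GalN (500 mg/kg) plus LPS (1.5 μg/kg). Blood was taken by cardiac puncture and plasma TNFα measured against a vehicle-only control.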

A short description of series [7]: Tmax in male Sprague-Dawley rat at 30 mg/kg, po by LC-MS/MS analysis. It is filed as ADME, organism-based. Particulars: in vivo.
The nature of series [8]: Cmax in cynomolgus monkey at 20 mg/kg, po measured on day 1 and 27 post dose by LC-MS/MS analysis. It is filed as ADME, organism-based, Macaca fascicularis. Particulars: in vivo. Also noted: dose 20 mg/kg, route oral. An outline of the steps:
(§4)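 Within a 4-week oral toxicity study, Cynomolgus monkeys received 6, 12 or 20 mg/kg daily. Blood was sampled from 0.5 to 24 h post dose on days 1 and 27. Tmax, Cmax, T1/2 and AUC0–24 came from individual profiles of parent and metabolite.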

Series [9] in a line: Tmax in cynomolgus monkey at 20 mg/kg, po measured on day 1 and 27 post dose by LC-MS/MS analysis. The class given is ADME, organism-based, Macaca fascicularis. Particulars: in vivo.
Series [10] relates to Mus musculus. As to the kind of experiment: In vivo inhibition of P38 MAPKalpha in BALB/c mouse assessed as decrease in LPS/GalN-stimulated TNFalpha level in plasma at 10 mg/kg, po administered via gavage pretreated for 1 hr followed by LPS/GalN addition measured after 1.5 hrs relative to control. The class given is functional. In a few lines:
as §3

A short description of series [11]: Half life in male Sprague-Dawley rat at 30 mg/kg, po by LC-MS/MS analysis. The class given is ADME, organism-based. Particulars: in vivo.
The subject of series [12] is Rattus norvegicus. Nature of the series: In vivo inhibition of P38 MAPKalpha in Sprague-Dawley rat assessed as decrease in LPS-stimulated TNFalpha level in serum at 3 mg/kg, po pretreated for 1 hr followed by LPS addition measured after 2 hrs relative to control. The class given is functional.
In the next series the test system is Salmonella typhimurium. As to the kind of experiment: Genotoxicity in Salmonella typhimurium in presence of S9 fraction by Ames test. Particulars: salmonella enterica subsp. enterica serovar typhimurium. The class given is toxicity. An outline of the steps: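 Bacterial reverse mutation (Ames) test in S. typhimurium and E. coli strains, run with and without S9 mix.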

Series [13] in a line: Drug excretion in human urine at 10 to 50 mg, po administered as single dose up to 36 hrs. It is filed as ADME, organism-based. Particulars: read-out: Drug excretion. In a few lines:
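Healthy subjects, single oral dose. Urine collected at 0–6, 6–12, 12–24 and 24–36 h post dose and analysed for parent and metabolite. Excreted amount expressed relative to administered dose.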

A short description of series [14]: Half life in female Sprague-Dawley rat at 30 mg/kg, po by LC-MS/MS analysis. The class given is ADME, organism-based. Particulars: in vivo.
A short description of series [15]: AUC (0 to infinity) in male Sprague-Dawley rat at 30 mg/kg, po by LC-MS/MS analysis. Particulars: in vivo. It is filed as ADME, organism-based. Also noted: dose 30 mg/kg, time infinity, route oral. In a few lines: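 Rats of each sex received a single oral dose of 30 mg/kg. Plasma concentration–time profiles of parent were determined separately for females and males.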

Series [16] deals with Rattus norvegicus. Nature of the series: Toxicity in rat assessed as effect on respiratory rate by measuring increase in peak expiratory flow 300 mg/kg, po administered as single dose. It is filed as organism-based. Particulars: in vivo.
In series [17] the test system is Rattus norvegicus. Nature of the series: Toxicity in Sprague-Dawley rat assessed as increase in histopathological changes at 150 mg/kg, po administered via gavage for daily 28 days followed by 2 weeks off without dosing. The class given is organism-based. Particulars: in vivo.
Series [18] deals with Voltage-gated inwardly rectifying potassium channel KCNH2 (Homo sapiens, UniProt Q12809). Nature of the series: Inhibition of human ERG expressed in HEK293 cells by patch clamp method. The class given is cell-based.
The subject of series [19] is Rattus norvegicus. Nature of the series: Toxicity in Sprague-Dawley rat assessed as piloerection at 2000 mg/kg, po administered via gavage measured on day 1 and 2. It is filed as organism-based. Particulars: in vivo.
For a further series, the system named is Bone marrow cell. As to the kind of experiment: Clastogenicity in mouse bone marrow cells by microneucleus test. It is filed as toxicity, cell-based. In a few lines:
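In vivo micronucleus test in mouse bone marrow.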

A short description of series [20]: AUC (0 to t) in cynomolgus monkey at 20 mg/kg, po measured on day 1 and 27 post dose by LC-MS/MS analysis. The class given is ADME, organism-based, Macaca fascicularis. Particulars: in vivo. In a few lines: as §4
Series [21] concerns Rattus norvegicus. Nature of the series: Antiarthritic activity in Lewis rat assessed as change in paw volume at 25 mg/kg, po bid administered for 10 days. It is filed as functional, organism-based. An outline of the steps:
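Collagen-induced arthritis in male Lewis rats (5–6 per group). Groups received vehicle, dexamethasone 1 mg/kg, test item 50 mg/kg once daily, or 25 mg/kg twice daily for 10 days. Body weight, arthritic score and paw volume were monitored, and serum COMP was measured at the end.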

Series [22] concerns Rattus norvegicus. As to the kind of experiment: In vivo inhibition of P38 MAPKalpha in Lewis rat assessed as decrease in LPS-stimulated TNFalpha level in serum at 10 mg/kg, po pretreated for 3 hrs followed by LPS addition measured after 1.5 hrs post dose. It is filed as functional, organism-based. An outline of the steps:
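Lewis rats, n = 8/group: females dosed orally at 10 mg/kg at −1, −3 or −5 h relative to LPS challenge, plus one male group dosed at −1 h. Male and female vehicle controls were given at −1 h. Serum TNFα was measured after LPS and compared with vehicle.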

Another series deals with Liver. As to the kind of experiment: Drug level in rat liver microsomes treated with CBS-3595 at 10 to 100 uM. It is filed as ADME, microsome. An outline of the steps: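 Test compound incubated at 10, 30 and 100 μM with liver microsomes from rat, Cynomolgus monkey or human, and metabolites monitored.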
In a further series the test system is Canis familiaris. As to the kind of experiment: AUC (0 to t) in Beagle dog assessed as 4-(4-(4-fluorophenyl)-1-methyl-2-(methylsulfinyl)-1H-imidazol-5-yl)pyridin-2-amine level at 40 mg/kg, po by LC-MS/MS analysis. The class given is ADME, organism-based, Canis lupus familiaris. Particulars: in vivo. In a few lines:
as §2

Each structure is given as a SMILES string. The source made the active and inactive calls. The calls are words filed in the database; no cut-off is given here.

Sequence of Voltage-gated inwardly rectifying potassium channel KCNH2 (Q12809 whole entry): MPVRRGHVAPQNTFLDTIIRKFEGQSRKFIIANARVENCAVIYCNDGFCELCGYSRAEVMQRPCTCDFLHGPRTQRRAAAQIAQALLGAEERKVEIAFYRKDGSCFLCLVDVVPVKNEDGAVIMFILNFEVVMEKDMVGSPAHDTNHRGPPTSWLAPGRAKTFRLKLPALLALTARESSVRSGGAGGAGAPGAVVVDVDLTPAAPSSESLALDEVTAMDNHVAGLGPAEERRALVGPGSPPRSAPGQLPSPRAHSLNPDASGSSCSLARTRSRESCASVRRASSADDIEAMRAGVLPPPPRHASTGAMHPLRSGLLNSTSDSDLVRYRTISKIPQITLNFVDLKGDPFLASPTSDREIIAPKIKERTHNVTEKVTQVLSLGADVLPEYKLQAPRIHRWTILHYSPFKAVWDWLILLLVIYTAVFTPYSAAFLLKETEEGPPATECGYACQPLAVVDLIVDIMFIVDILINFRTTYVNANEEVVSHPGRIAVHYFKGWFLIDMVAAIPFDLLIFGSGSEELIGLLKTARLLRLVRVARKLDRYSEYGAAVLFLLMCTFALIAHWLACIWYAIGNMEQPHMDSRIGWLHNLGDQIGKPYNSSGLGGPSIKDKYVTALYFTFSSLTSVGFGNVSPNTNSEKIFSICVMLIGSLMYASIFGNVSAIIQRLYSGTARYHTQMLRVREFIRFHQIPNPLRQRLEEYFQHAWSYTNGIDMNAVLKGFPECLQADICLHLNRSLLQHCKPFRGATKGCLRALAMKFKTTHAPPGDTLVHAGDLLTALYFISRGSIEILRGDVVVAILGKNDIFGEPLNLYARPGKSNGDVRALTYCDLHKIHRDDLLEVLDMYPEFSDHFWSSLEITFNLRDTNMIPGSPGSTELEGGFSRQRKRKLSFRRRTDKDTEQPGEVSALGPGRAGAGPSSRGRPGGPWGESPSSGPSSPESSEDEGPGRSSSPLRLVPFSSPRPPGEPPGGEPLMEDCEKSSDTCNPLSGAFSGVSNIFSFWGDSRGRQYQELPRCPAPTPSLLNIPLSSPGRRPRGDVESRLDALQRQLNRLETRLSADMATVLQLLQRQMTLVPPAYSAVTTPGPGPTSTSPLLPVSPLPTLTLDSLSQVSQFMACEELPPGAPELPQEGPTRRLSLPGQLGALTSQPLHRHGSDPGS

Take `CC(=O)Nc1cc(-c2c(-c3ccc(F)cc3)nc([S+](C)[O-])n2C)ccn1` (configuration not stated): the Activity entry was “Toxic” in the series with Rattus norvegicus [1]; “Non-Toxic” with Salmonella typhimurium; “Toxic” in the series on Rattus norvegicus [16]; “Toxic” in the series on Rattus norvegicus [17]; “Toxic” with Rattus norvegicus [19]; “Non-Toxic” with Bone marrow cell. This molecule displayed a Drug uptake with Serum of 689 ng/mL. Also, the half-life in [2] was 7.8 h; in series [11], 1.8 h; in [14] it was 2.2 h. The Cmax in series [3] is 14.3 µM; in series [8], 8.4 µM. The inhibition in vivo at 10 mg/kg with Rattus norvegicus [4] stood at 96%; in the series with Mus musculus [10], 84%. In addition, the figures for the exposure AUC(0-t) in series [5] and in [20] were 93.4 µM·h and 79.6 µM·h, respectively. The inhibition in vivo at 3 mg/kg in the series on Mus musculus [6] is 82%; in the series with Rattus norvegicus [12], 88%. Moreover, the results for the Tmax in series [7] and in series [9] were 0.5 h and 4 h, respectively. Besides, the dose excreted at 36 h in series [13] stood at 6%. The same molecule returned an AUC(0-inf) in series [15] of 29.8 µM·h. Besides, the IC50 in [18] is 213 µM. For the same molecule, the result in the series with Rattus norvegicus [21] was inactive. In addition, in the series on Rattus norvegicus [22], the inhibition result is “Active”.

Regarding `Cn1c([S+](C)[O-])nc(-c2ccc(F)cc2)c1-c1ccnc(N)c1` (configuration not stated), the Drug metabolism result with Liver is on record as “Metabolite_Detected”. Moreover, in the series on Canis familiaris, the AUCt was determined as 86.5 µM·h.
